Experimental data taken from paper PMC4182178 (Oncogene, 2014).
Where two headings read alike, the source gives them in different places.

Legend:
[1] = tested on: MCF-7; test: Anchorage independent growth; assay type: cell-based, human
[2] = tested on: Stat3-regulated genes; test: mRNA of Stat3-regulated genes in MDA-MB 468 xenograft tumors; assay type: in vivo, nude mice; conditions: 15 mg/Kg; vs vehicle; p<0.05; listed as PL
Procedure, shortened: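 mRNA levels of Stat3-regulated genes were measured by Q-RT-PCR in excised tumors from nude mice bearing subcutaneous MDA-MB-468 xenografts. Mice had been treated i.p. with test compound 15 mg/Kg in DMSO or with vehicle, 5 days/week for 3 weeks. Values were normalized to β-actin and compared against vehicle-treated tumors.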

[3] = tested on: cleaved caspase 3; test: Cleaved caspase 3 in MDA-MB-468 cells; assay type: cell-based, human; conditions: PL 30μM, 12 hrs
Procedure, shortened: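 MDA-MB-468 cells were exposed to 30 μM test compound and sampled over 15 min to 24 h. Cleaved caspase 3 and GAPDH were measured in whole protein by Luminex bead immunoassay. GAPDH-normalized active caspase 3 was expressed as a percentage of the pre-treatment value.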

[4] = tested on: Sum159PT; test: Anchorage independent growth; assay type: cell-based
[5] = tested on: Stat3 phosphorylation; test: Phosphoflow assay, G-CSF stimulated Stat3 phosphorylation in Kasumi-1 cells; assay type: cell-based; conditions: read-out: IC50 G-CSF stimulated Stat3 phosphorylation, Mean ± SEM, n ≥ 2, G-CSF 10 ng/ml 15′
[6] = tested on: MDA-MB-468 tumor xenografts; test: Human breast cancer cell line xenograft assay, tumor growth; assay type: in vivo, nude mice; conditions: 15 mg/Kg body weight/day IP, 21 days; p < 0.05
[7] = tested on: MDA-MB-453; test: Anchorage independent growth; assay type: cell-based
[8] = tested on: T-47D; test: Anchorage independent growth; assay type: cell-based, human
[9] = tested on: GFP+ SUM159PT cells; assay type: cell-based; conditions: PL 3 and 10 μM
Procedure, shortened: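 SUM159PT cells carrying a lentiviral Stat3-GFP reporter (GFP driven by four M67 repeats) were grown as xenografts in pre-cleared mammary glands of SCID/Beige mice. Excised tumors were digested to single cells and FACS-sorted into GFP+ and GFP− populations. Mammosphere formation efficiency was then assayed in MEGM+ without or with test compound.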

[10] = tested on: MCF 10A; test: Anchorage independent growth; assay type: cell-based
[11] = tested on: MDA-MB-231 cells; test: Anchorage independent growth; assay type: cell-based, human
[12] = Toxicity in mice; assay type: in vivo; conditions: up to a dose of 30 mg/Kg/day for 14 days
[13] = tested on: MC1; test: Mammosphere assay, patient-derived xenograft cells; assay type: cell-based, human; conditions: read-out: IC50 Mammosphere assay, Mean ± SEM, n ≥ 2
Procedure, shortened: (§1)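 Patient-derived breast tumors serially grown in SCID/Beige mouse fat pad were excised, minced, collagenase-digested, mesh-filtered and suspended as single cells in MEGM+. Cells were plated in serum-free, growth-factor-enriched medium in low-attachment plates ± test compound (0/0.1/0.3/1/3/10/100 μM), fed twice weekly, and counted by automated colony counter after 5–12 days. Percent of untreated colony number was fitted for IC50.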

[14] = tested on: Stat3 phosphorylation; test: Constitutive Stat3 phosphorylation in breast cancer cell lines; assay type: cell-based, human; conditions: for IC50: read-out: IC50 Constitutive Stat3 phosphorylation, Mean ± SEM, n ≥ 2
[15] = tested on: MCF-12A; test: Anchorage independent growth; assay type: cell-based
[16] = tested on: Hs 578T cells; test: Anchorage independent growth; assay type: cell-based, human; conditions: read-out: IC50 Anchorage independent growth (MTT), Mean ± SEM, n ≥ 2
Procedure, shortened: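 Cells grown in triplicate in ultra-low-attachment 96-well plates in complete DMEM ± test compound (0/0.1/0.3/1/3/10/100 μM) for 48–72 hrs. Viable cells were quantitated by MTT. Relative % viability was calculated as treated ÷ untreated × 100 and plotted against log concentration. IC50 was derived from ≥2 replicate experiments.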

[17] = tested on: ZR-75-1; test: Anchorage independent growth; assay type: cell-based
[18] = tested on: MEF/GFP-Stat3α cells; test: Anchorage-independent colony growth and MTT viability of MEF/GFP-Stat3α cells; assay type: cell-based; conditions: 3μM of PL
Procedure, shortened: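 Stat3−/− MEFs stably expressing GFP-Stat3α were grown under anchorage-independent conditions with increasing doses of test compound, then photographed. Mean colony number from duplicate wells was taken as a percentage of DMSO-treated cells. Viability by MTT was also expressed relative to DMSO-treated cells. IC50 values were fitted against log concentration.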

[19] = tested on: MDA-MB-468 cells; test: Anchorage independent growth; assay type: cell-based, human
[20] = tested on: BCM-2665; test: Mammosphere assay, patient-derived xenograft cells; assay type: cell-based, human; conditions: read-out: IC50 Mammosphere assay, Mean ± SEM, n ≥ 2
Procedure, shortened: as §1

[21] = tested on: Stat3-regulated genes; test: Quantitative RT-PCR of Stat3-regulated genes in MDA-MB-468 cells; assay type: cell-based, human; conditions: 30 μM, 6–8 hr
[22] = target: glutathione S-transferase pi 1 (GSTP1); conditions: read-out: IC50 for GSTP1 inhibition; cited from earlier work
[23] = target: GFP-Stat3α (Homo sapiens, UniProt P40763); assay type: cell-based
GFP-Stat3α, sequence (P40763 whole entry): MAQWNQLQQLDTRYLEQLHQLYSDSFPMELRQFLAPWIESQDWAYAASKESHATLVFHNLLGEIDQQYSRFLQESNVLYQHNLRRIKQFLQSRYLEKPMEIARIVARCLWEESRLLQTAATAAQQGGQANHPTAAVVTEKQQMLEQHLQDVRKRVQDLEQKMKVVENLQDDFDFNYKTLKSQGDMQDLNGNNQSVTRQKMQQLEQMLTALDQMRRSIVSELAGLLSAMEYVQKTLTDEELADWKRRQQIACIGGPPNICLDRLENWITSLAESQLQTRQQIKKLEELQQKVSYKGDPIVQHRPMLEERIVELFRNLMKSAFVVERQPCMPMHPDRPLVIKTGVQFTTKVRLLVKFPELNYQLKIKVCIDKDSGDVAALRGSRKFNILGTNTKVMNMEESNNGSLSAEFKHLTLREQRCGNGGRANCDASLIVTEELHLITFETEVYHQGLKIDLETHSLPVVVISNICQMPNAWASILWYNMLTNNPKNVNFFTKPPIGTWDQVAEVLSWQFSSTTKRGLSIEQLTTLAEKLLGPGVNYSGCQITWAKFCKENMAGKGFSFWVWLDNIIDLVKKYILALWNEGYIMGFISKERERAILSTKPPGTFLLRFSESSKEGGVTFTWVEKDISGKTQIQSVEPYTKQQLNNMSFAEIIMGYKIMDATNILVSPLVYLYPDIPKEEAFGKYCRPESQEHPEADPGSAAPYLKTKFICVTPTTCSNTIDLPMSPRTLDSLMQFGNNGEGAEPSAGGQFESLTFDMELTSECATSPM

[24] = read-out: Anchorage Independent Growth IC50, 16 hrs
[25] = read-out: Anchorage independent Growth IC50, 80 hrs
[26] = read-out: Anchorage independent Growth IC50, 80 hrs, no sensitivity taken as 100 μM

COc1cc(/C=C/C(=O)N2CCC=CC2=O)cc(OC)c1OC [Piperlongumine, piperlongumine]
IC50 [1, 24]: 7 µM | IC50 [1, 25]: 3.6 µM | reduction of β-actin-normalized BcL-xL mRNA in tumors [2]: ~ 50% | reduction of β-actin-normalized Survivin mRNA in tumors [2]: ~ 50% | increase of caspase 3 cleavage compared to earlier time points [3]: ~ 12 fold | IC50 [4, 24]: 12.9 µM | IC50 [4, 25]: 0.8 µM | IC50 [5]: 3.7 ± 1.7 µM | reduction of tumor weight [6]: > 50% | IC50 [7, 24]: 15.5 µM | IC50 [7, 25]: 1.7 µM | IC50 [8, 24]: 42 µM | IC50 [8, 25]: 0.3 µM | mammosphere formation by GFP+ cells [9]: completely inhibited | IC50 ([10]; read-out: Anchorage Independent Growth IC50, 16 hrs, no sensitivity taken as 100 μM): > 100 µM | IC50 [10, 26]: > 100 µM | IC50 ([11]; read-out: Anchorage Independent Growth IC50, 16 hrs, MDA-MB-231): 9.2 µM | IC50 ([11]; read-out: Anchorage independent Growth IC50, 80 hrs, MDA-MB-231): 0.3 µM | IC50 ([11]; read-out: IC50 Anchorage independent growth (MTT), MDA-MB 231, Mean ± SEM, n ≥ 2): 1.2 ± 1.8 µM | toxicity in mice [12]: non-toxic | IC50 [13]: 4.2 ± 2.3 µM | effect on levels of total Stat3 or pStat1, pStat5 and total Stat1 ([14]; MDA-MB-231 and MDA-MB-468 (pStat1, pStat5, total Stat1 in MDA-MB-468)): without substantially affecting | reduction of pStat3 levels at 15 min ([14]; MDA-MB-468, PL 30 μM): > 50% | time of maximal reduction of pStat3 ([14]; MDA-MB-468, PL 30 μM): ≤ 30 min | pStat3 levels in the GFP+ cells ([14]; Sum159PT xenograft-derived GFP+ cells, increasing doses of PL): decreased | IC50 ([14]; MDA-MB 231): 0.4 ± 0.5 µM | IC50 ([14]; MDA-MB 468): 2.8 ± 2.1 µM | IC50 [15, 24]: 16.2 µM | IC50 [15, 26]: > 100 µM | IC50 [16]: 0.2 ± 0.1 µM | IC50 [17, 24]: 80.6 µM | IC50 [17, 25]: 0.8 µM | spheroid colony formation [18]: completely abrogating | IC50 ([19]; read-out: Anchorage Independent Growth IC50, 16 hrs, MDA-MB-468): 2.8 µM | IC50 ([19]; read-out: Anchorage independent Growth IC50, 80 hrs, MDA-MB-468): 0.9 µM | IC50 ([19]; read-out: IC50 Anchorage independent growth (MTT), MDA-MB 468, Mean ± SEM, n ≥ 2): 4.6 ± 4.8 µM | IC50 [20]: 0.1 µM | increase of FAS (CD95) mRNA [21]: two fold | IC50 [22]: ~100 µM

O=C1C=CC(=O)c2c1ccc1c2ccc2ccccc21 [chrysene 1,4 quinone]
IC50 [23]: 10 µM
